UBC13 inh: inhibitors of human UBC13 polyubiquitin chain formation | P61088 | TR-FRET | inhibition, % at 20 µM | actives 0.47% (n = 330,000) | AID 485273; in the data active means inhibition above about 45%, passing the limit was not always enough
MPTP inh: inhibitors of mitochondrial permeability transition pore | isolated mouse mitochondria, Ca2+ swelling absorbance, 30 min | inhibition, % at 10 µM | actives 1.4% (n = 360,000) | AID 602449;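 active means inhibition of 50% or more, scaled per plate between neutral and stimulator controls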;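 further: 0% = DMSO wells given calcium and 100% = 1 mM EGTA wells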
iPSC survival up: increases survival of single human iPS cells; hiPSC single-cell survival, ATPlite luminescence; 100% = ROCK inhibitor wells, 0% = DMSO; survival enhancement, % at 20 µM; actives 0.044% (n = 360,000); in the data active means survival enhancement above about 18%;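 further: cells exposed to compounds for 16 hours before the ATP read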
Apaf-1 inh: blocks human Apaf-1 apoptosome activity; inhibition, % at 20 µM; AID 489030; O14727; actives 0.71% (n = 330,000); reconstituted apoptosome caspase-3 activity, DEVD-Rh110 fluorescence; active means inhibition of at least 40% at 20 µM;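 further: plate controls were DMSO wells for no effect and DEVD-CHO caspase inhibitor wells for full effect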
Target sequence (O14727 whole entry, looked up): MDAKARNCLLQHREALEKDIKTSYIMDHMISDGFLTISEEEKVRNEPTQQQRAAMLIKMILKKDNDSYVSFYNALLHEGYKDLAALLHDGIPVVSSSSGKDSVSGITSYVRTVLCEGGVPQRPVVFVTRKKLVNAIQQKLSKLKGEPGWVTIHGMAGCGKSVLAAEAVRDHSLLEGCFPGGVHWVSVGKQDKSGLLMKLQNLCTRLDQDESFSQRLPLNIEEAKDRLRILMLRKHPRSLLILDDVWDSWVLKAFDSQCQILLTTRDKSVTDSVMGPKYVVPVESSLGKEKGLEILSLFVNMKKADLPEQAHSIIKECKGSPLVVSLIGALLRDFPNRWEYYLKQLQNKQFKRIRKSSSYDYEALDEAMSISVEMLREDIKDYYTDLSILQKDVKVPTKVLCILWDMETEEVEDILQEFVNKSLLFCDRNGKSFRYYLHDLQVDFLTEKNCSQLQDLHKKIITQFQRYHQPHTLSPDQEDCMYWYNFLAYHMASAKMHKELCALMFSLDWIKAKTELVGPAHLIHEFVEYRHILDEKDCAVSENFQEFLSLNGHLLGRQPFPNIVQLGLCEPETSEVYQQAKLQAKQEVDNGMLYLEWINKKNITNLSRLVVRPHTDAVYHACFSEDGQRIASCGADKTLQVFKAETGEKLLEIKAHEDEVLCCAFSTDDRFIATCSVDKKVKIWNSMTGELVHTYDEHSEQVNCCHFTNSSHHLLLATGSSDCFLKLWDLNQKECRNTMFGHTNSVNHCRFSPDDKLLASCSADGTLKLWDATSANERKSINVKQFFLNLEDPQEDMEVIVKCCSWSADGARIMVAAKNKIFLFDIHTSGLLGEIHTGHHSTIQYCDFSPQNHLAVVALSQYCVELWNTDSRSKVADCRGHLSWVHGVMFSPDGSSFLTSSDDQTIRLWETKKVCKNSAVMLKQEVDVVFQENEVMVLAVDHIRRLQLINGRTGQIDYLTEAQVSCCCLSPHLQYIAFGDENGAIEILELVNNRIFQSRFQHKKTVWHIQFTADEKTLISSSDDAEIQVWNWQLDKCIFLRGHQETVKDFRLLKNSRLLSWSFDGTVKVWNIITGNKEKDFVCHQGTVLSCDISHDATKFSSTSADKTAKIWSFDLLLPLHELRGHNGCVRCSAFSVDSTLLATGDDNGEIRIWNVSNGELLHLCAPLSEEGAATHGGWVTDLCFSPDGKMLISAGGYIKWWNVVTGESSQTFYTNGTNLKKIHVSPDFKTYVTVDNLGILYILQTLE
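Material: cell-free apoptosome with Apaf-1, procaspase-3 and caspase-9; Buffer or medium: Hepes pH 7.5 with detergent and BSA; Reagent: cytochrome c trigger plus (Z-DEVD)2-Rh110 caspase-3 substrate; Times: compound with Apaf-1, dATP, procaspase-3 30 min, then 50 min reaction, room temperature; Technique: Rh110 fluorescence intensity.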
Exocytosis inh: lytic granule exocytosis inhibition; TALL-104 LAMP-1 surface exposure, flow cytometry; cells stimulated with thapsigargin and PMA; inhibition, % at 10 µM; actives 0.66% (n = 360,000); AID 651702;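 active means inhibition above about 55%, limit read from the data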
beta cell repl: MIN6 beta-cell proliferation induction. MIN6 cells proliferation, ATPlite luminescence, 48 h; cells starved in 0.2% serum; 100% = growth in 10% serum. proliferation, % at 10 µM. actives 0.29% (n = 330,000). AID 2380;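 active means compounds whose signal lies at least 3.5 SD above the mean of all wells on their plate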;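 further: 0% = DMSO-treated cells in low-serum medium and 100% = 10% serum control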
Numbers without * were called inactive; x = not tested or not shown. In the library only some 3% were active in any assay of this set; here they are far more common.

SMILES	UBC13 inh	MPTP inh	iPSC survival up	Apaf-1 inh	Exocytosis inh	beta cell repl
COCCN1C(=O)/C(=C/c2ccc(OCc3ccc(C(=O)O)cc3)c(OC)c2)SC1=Nc1ccccc1	-13.4	2.7	2.2	21.6	79.3*	0.0
Cc1cccc(NCCC(=O)c2ccc([N+](=O)[O-])cc2)c1C	14.0	0.6	5.0	0.5	106.6*	-6.5
COc1ccc(CCN(C)C(=O)CSc2nc3ccccc3c(=O)n2CC2CCCO2)cc1OC (configuration not stated)	x	-0.5	0.1	x	-4.7	x
CCS(=O)(=O)N1CCC(C(=O)NCCCN2CCC(Cc3ccccc3)CC2)CC1	1.2	1.4	0.1	5.4	4.7	-0.9
CCOC(=O)C1=C(COC(=O)/C=C/c2ccccc2Cl)NC(=O)NC1C (configuration not stated)	22.7	0.4	-0.3	8.5	-26.3	-3.7
O=C(O)C1=CC[C@@H](c2ccc(Cl)cc2)N(S(=O)(=O)c2ccc(Cl)cc2)[C@H]1c1ccc(Br)cc1	-4.9	-1.4	-1.5	23.4	-13.8	-4.8
O=C1NCCN1c1ccccc1	x	-0.6	28.6*	x	0.0	x
CC(=NNc1nc2ccccc2o1)c1cc2ccccc2cn1	x	1.3	-2.6	x	101.0*	x
Cc1ccc(C(=O)/C=C/c2ccc(-c3ccc(C)cc3)o2)cc1	-0.8	1.3	-0.1	19.8	71.5*	-7.2
O=C(NCCNc1ccc2ccccc2c1)c1cccn2c(=O)c3sccc3nc12	-54.5	x	x	50.8*	x	1.1
CC(C)Cn1nc(NC(=O)C2CCCO2)c2cc3ccccc3nc21 (configuration not stated)	4.7	-1.4	-1.3	-3.7	7.6	6.5*
CSCC[C@H](NC(=O)N1CCn2c1nc1ccccc12)C(=O)N1CCCCC1	4.3	-2.8	-0.3	2.0	0.5	3.2
COc1ccc(S(=O)(=O)N2CCC3CC2c2cc(-c4ccc5c(c4)OCO5)ccc23)cc1 (configuration not stated)	x	-0.9	-0.9	x	-0.6	x
CCc1nc(C)c(C(=O)N2CCCC(C(=O)Nc3cccc(-c4cccc(C)c4)c3)C2)o1 (configuration not stated)	3.7	0.3	0.2	12.2	1.3	-4.5
CC(=O)c1c(O)cc(O)cc1O	x	-0.5	3.3	x	-1.8	x
COc1cccc(NC(=O)C2(C)CCN2C(=O)Cc2cccc3ccccc23)c1 (configuration not stated)	x	0.1	2.7	x	-1.7	x
Cc1cc(C)cc(NC(=O)C(Sc2nnc(C)c(=O)[nH]2)c2ccccc2)c1 (configuration not stated)	-3.7	0.8	-0.5	-5.2	-2.3	-4.0
O=C(Nc1ccccc1N1CCN(C(=O)c2ccccc2)CC1)c1ccc(Br)o1	3.9	1.3	-0.5	38.2	-10.0	3.1
CCN(c1ccccc1)S(=O)(=O)c1nnc(NC(=O)C(C)C)s1	-2.7	0.5	-0.5	4.4	-4.2	-2.9
Cc1ccc(SCC(=O)OCC(=O)N(CC(C)C)c2c(N)n(Cc3ccccc3)c(=O)[nH]c2=O)c(C)c1	-7.8	-1.5	-0.4	-3.3	-0.5	-6.4
Cc1ccc(CN2CCN(Cc3cn(C)nc3C)CC2CCO)o1 (configuration not stated)	-7.2	1.2	22.4*	-0.8	8.4	-1.8
CCCOc1ccc(/C(O)=C2\C(=O)C(=O)N(c3ccccn3)C2c2ccccc2F)cc1C (configuration not stated)	-68.0	3.0	1.2	27.8	-3.4	-3.8
Cc1ccc(S(=O)(=O)N(C(=O)c2ccncc2)c2ccc(OC(=O)c3ccncc3)c3ccccc23)cc1	0.9	0.6	-1.4	1.5	117.7*	-4.6
Cc1ccc(CN2CCc3c(OCc4ccc(F)cc4)cccc3C2=O)cc1	-2.2	24.6	-1.9	16.8	6.2	-6.2
COc1cc(/C=C/C(=O)/C=C(O)/C=C/c2ccc(O)c(OC)c2)ccc1O	-66.0	5.1	-3.2	-1.9	68.8*	-6.6
SMILES	UBC13 inh	MPTP inh	iPSC survival up	Apaf-1 inh	Exocytosis inh	beta cell repl
Cc1ccc(Oc2nc3ccccn3c(=O)c2/C=C(\C#N)C(=O)NC2CCS(=O)(=O)C2)cc1 (configuration not stated)	6.2	2.1	0.0	-7.5	73.9*	2.8
CSc1ccc(CN(C)CC(=O)NCCc2ccccc2)cc1	0.0	-0.3	-0.6	17.0	-0.7	-0.8
O=C(COC(=O)c1cc(S(=O)(=O)N2CCc3ccccc3C2)ccc1Cl)NCc1ccco1	0.6	-0.3	-0.1	42.6*	7.4	-3.8
Cc1nn(CC(=O)NCc2ccccc2Cl)c(C)c1[N+](=O)[O-]	4.2	0.0	-1.0	-11.8	-1.7	-0.6
COc1ccc(C2C(C#N)=C(N)Oc3cc(O)ccc32)cc1Cl (configuration not stated)	7.6	1.3	-0.5	9.0	13.1	-0.8
CCOC(=O)C1=C(Cc2ccc(OC)cc2)C(=O)c2ccccc2C1=O	x	14.6	-3.4	x	105.2*	x
CN(C)C(=O)Nc1ccccc1CC[N+](=O)[O-]	2.0	-0.6	5.2	1.2	5.2	-2.4
Nc1c(S(=O)(=O)c2cccs2)c2nc3ccccc3nc2n1CCc1ccccc1	-24.3	x	x	70.8*	x	-6.2
COc1ccccc1CNC(=O)CSc1ncc(C(=O)Nc2ccccc2)c(=O)n1C	65.0*	-0.2	0.2	4.1	-0.2	-1.6
OC[C@@H]1CN(CCN2CCOCC2)C[C@H](n2cnc3c(NC4CCC4)ncnc32)O1	x	-1.1	1.3	x	-0.7	x
Fc1ccccc1-c1ccc(/C=N/Nc2nc3ccccc3[nH]2)o1	-16.8	14.8	-4.3	1.3	70.5*	-6.0
CC(C)(C)OC(=O)N1CCC(NC(=O)c2[nH]c(C(F)(F)F)nc2-c2ccccc2)CC1	x	0.8	-0.4	x	-1.9	x
O=C(Nc1ccc(N2CCOCC2)c2nonc12)C1CCCC1	-35.7	-1.5	0.5	20.6	-0.9	0.3
CCC(C(=O)OCC(=O)Nc1ccc(F)cc1)c1ccccc1 (configuration not stated)	-1.6	0.0	-0.4	23.8	-2.2	-5.2
COc1cc(C=C2C(=O)C=CC2=O)ccc1O	x	8.4	5.1	x	82.6*	x
CC(=O)C(=Nc1ccc(Cl)cc1Cl)NNc1cccc(Cl)c1	-7.5	5.8	3.5	14.7	84.9*	-6.2
Cn1c(SCC(=O)NCc2ccc(F)cc2)nc2ccccc21	-1.6	4.3	1.2	0.0	-2.8	-3.2
CCn1c(SCC(=O)NCC2CCCO2)nnc1-c1ccc(Cl)cc1 (configuration not stated)	8.9	0.4	-0.1	-5.7	1.3	-0.4
COc1cc(/C=C/c2nc(-c3ccccc3O)n[nH]2)cc(OC)c1OC	18.0	40.2	-1.3	3.5	98.1*	0.0

Source: PubChem
